Data: ChEMBL document CHEMBL4257504, “Tricyclic xanthine derivatives containing a basic substituent: adenosine receptor affinity and drug-related properties” (Medchemcomm, 2018)
Converted amounts (≈) assume the structure as drawn.

Legend:
[1] = Solubility of compound in water after over night incubation by UV spectroscopic method; type: physicochemical
Outline: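 Compound (10 mg, basic form) is suspended in 2 mL water, boiled 5 min, left overnight at 20 °C and filtered. The filtrate is diluted 10–80-fold in MeOH and read by UV in 90% MeOH/H2O. Concentration comes from seven-point standard curves (10^-3 to 10^-1 mg/mL) by linear regression, multiplied by the dilution factor.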

Adenosine receptor A2a = Adenosine receptor A2a (Rattus norvegicus, UniProt P30543); assay: Displacement of [3H]MSX-2 from adenosine A2A receptor in rat brain striatal membranes; type: cell membranes, Striatum, Membrane
Outline: (§1)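 Membrane radioligand binding: A1 in rat brain cortical membranes and A2A in rat brain striatal membranes, with human A1 and A2A in recombinant CHO cell membranes. Radioligands are [3H]CCPA for A1 and [3H]MSX-2 for A2A. Full concentration-inhibition curves use six to ten concentrations spanning three orders of magnitude, with at least three independent experiments.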

Adenosine receptor A2b [2] = biological target: T1, Adenosine receptor A2b (Homo sapiens, UniProt P29275); assay: […] from human adenosine A2B receptor expressed in CHO cell membranes; conditions: in the assay text read “[3H]PSB-603” for “[3H]PSB-602”
T1 sequence (P29275 whole entry): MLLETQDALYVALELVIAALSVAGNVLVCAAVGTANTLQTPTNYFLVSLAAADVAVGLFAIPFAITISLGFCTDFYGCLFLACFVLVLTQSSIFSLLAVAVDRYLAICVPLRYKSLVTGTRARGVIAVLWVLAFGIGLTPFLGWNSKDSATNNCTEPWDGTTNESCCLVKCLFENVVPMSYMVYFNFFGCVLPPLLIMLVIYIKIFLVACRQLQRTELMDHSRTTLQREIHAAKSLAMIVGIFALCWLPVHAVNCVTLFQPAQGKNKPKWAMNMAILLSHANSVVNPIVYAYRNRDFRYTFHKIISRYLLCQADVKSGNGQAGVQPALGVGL
Outline: (§2)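 Membranes from CHO cells recombinantly expressing human A2B or A3 receptor. Radioligands are [3H]PSB-603 for A2B and [3H]PSB-11 for A3. Competition curves use six to ten test-compound concentrations spanning three orders of magnitude, with at least three independent experiments.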

Adenosine receptor A3 = biological target: T2, Adenosine receptor A3 (Homo sapiens, UniProt P0DMS8); assay: Displacement of [3H]PSB-11 from human adenosine A3 receptor expressed in CHO cell membranes; outline: as §2
T2 sequence (P0DMS8 whole entry): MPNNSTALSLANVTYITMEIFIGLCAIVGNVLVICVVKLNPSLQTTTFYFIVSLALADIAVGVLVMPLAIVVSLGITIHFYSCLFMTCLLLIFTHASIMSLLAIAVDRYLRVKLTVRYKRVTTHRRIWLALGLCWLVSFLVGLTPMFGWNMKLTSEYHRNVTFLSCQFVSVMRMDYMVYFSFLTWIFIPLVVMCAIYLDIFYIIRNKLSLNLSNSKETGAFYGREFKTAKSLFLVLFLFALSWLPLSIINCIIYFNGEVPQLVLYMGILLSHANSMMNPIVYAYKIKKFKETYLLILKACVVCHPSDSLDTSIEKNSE

Adenosine receptor A1 = biological target: T3, Adenosine receptor A1 (Rattus norvegicus, UniProt P25099); assay: Displacement of [3H]CCPA from adenosine A1 receptor in rat brain cortical membranes; type: cell membranes; outline: as §1
T3 sequence (P25099 whole entry): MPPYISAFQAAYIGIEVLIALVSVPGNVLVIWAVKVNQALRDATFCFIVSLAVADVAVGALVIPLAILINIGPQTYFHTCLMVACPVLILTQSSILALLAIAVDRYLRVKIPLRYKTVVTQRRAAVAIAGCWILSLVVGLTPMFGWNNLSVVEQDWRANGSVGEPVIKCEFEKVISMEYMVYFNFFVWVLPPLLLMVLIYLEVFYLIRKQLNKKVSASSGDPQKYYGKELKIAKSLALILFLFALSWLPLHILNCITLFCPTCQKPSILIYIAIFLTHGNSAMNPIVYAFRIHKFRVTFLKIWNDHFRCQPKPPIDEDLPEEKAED

[3] = biological target: T4, Adenosine receptor A3 (Homo sapiens) (UniProt P0DMS8); assay: Displacement of [3H]PSB-11 from human adenosine A3 receptor expressed in CHO cell membranes at 1 uM relative to control
T4 sequence (whole entry): T2 sequence (P0DMS8 whole entry)

[4] = biological target: T5, Adenosine receptor A2b (Homo sapiens) (UniProt P29275); assay: Displacement of [3H]PSB-603 from human adenosine A2B receptor expressed in CHO cell membranes at 1 uM relative to control
T5 sequence (whole entry): T1 sequence (P29275 whole entry)

[5] = biological target: T6, Adenosine receptor A1 (Rattus norvegicus) (UniProt P25099); assay: Displacement of [3H]CCPA from adenosine A1 receptor in rat brain cortical membranes at 1 uM relative to control; type: cell membranes
T6 sequence (whole entry): T3 sequence (P25099 whole entry)

[6] = (§3) Drug level in human liver microsomes treated with 2-(4-(2-(1,3-Dibutyl-2,4-dioxo-1,2,3,4,7,8-hexahydropyrimido[2,1-f]purin-9(6H)-yl)ethyl)phenoxy)-N-(3-(diethylamino)propyl)-acetamide at 50 uM preincubated for 5 mins followed by addition of NADPH regenerating system and measured after 120 mins by UPLC/MS analysis; type: ADME, microsome; conditions: 2 h
Outline: (§4)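 Incubations use pooled human (adult male and female) or rat liver microsomes at 1 mg/ml in 0.1 M Tris-HCl pH 7.4 with compound at 50 μM. After 5 min preincubation at 37 °C, an NADPH regenerating system is added to start the reaction. Cold methanol stops it at 120 min; samples are centrifuged and the supernatant analysed by UPLC/MS.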

[7] = as §3, with “rat” for “human”; type: ADME, microsome; conditions: 2 h; outline: as §4
[8] = biological target: Adenosine receptor A2a (Rattus norvegicus) (UniProt P30543); assay: Displacement of [3H]MSX-2 from adenosine A2A receptor in rat brain striatal membranes at 1 uM relative to control; type: cell membranes; conditions: Striatum, Membrane
Adenosine receptor A2b [9] = biological target: T1, Adenosine receptor A2b; assay: Displacement of [3H]PSB-603 from human adenosine A2B receptor expressed in CHO cell membranes

Chain of Adenosine receptor A2a (Rattus norvegicus) (P30543 whole entry): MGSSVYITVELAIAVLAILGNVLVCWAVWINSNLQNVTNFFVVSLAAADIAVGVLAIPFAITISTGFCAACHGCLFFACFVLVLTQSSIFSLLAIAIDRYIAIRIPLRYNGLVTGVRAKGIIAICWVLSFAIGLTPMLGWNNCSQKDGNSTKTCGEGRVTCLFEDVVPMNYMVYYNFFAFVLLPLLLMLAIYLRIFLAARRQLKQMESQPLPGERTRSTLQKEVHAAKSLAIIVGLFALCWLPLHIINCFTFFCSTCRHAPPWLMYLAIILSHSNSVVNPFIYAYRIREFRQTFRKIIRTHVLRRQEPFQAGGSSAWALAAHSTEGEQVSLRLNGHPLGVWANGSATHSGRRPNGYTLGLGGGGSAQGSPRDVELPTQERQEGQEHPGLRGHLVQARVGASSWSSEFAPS
Chain of Adenosine receptor A2a (P30543 whole entry): as above

SMILES | solubility [1] [µM] | Ki (Adenosine receptor A2a) [nM] | Ki (Adenosine receptor A2b [2]) [nM] | Ki (Adenosine receptor A3) [nM] | Ki (Adenosine receptor A1) [nM] | inhibition [3] [%] | inhibition [4] [%] | inhibition [5] [%] | Drug metabolism [6] | Drug metabolism [7] | inhibition [8] [%] | Ki (Adenosine receptor A2b [9]) [nM]
CCCn1c(=O)c2c(nc3n2CCCN3CCc2ccc(OCC(=O)NCCN(CC)CC)cc2)n(CCC)c1=O | 1080 (≈ 615 µg/mL) | 271 | 179 | 508 | 120 |  |  |  |  |  |  | 
CCCn1c(=O)c2c(nc3n2CCCN3CCc2ccc(OCC(=O)NCCCN3CCCC3)cc2)n(CCC)c1=O |  | 320 | 452 | > 1000 | 146 | 33 |  |  |  |  |  | 
CCCn1c(=O)c2c(nc3n2CCCN3CCc2ccc(OCC(=O)NCc3ccccc3)cc2)n(CCC)c1=O |  | 3230 | > 1000 | > 1000 | > 10000 | 34 | 22 | 26 |  |  |  | 
CCCn1c(=O)c2c(nc3n2CCCN3CCc2ccc(OCC(=O)NCCc3ccc(S(N)(=O)=O)cc3)cc2)n(CCC)c1=O |  | 1870 | > 1000 | > 1000 | 10000 | 28 | 30 | 45 |  |  |  | 
CCCCn1c(=O)c2c(nc3n2CCCN3CCc2ccc(OCC(=O)NCCCNCC)cc2)n(CCCC)c1=O |  |  |  |  |  |  |  |  | Metabolite_Detected | Metabolite_Detected |  | 
CCCn1c(=O)c2c(nc3n2CCCN3CCc2ccc(OCC(=O)NCCc3ccccn3)cc2)n(CCC)c1=O |  | 1360 | > 1000 | > 1000 | 563 | 31 | 39 |  |  |  |  | 
CCCn1c(=O)c2c(nc3n2CCCN3CCc2ccc(OCC(=O)NCc3ccc(Cl)cc3)cc2)n(CCC)c1=O |  | > 10000 | > 1000 | 1090 | > 10000 |  | -4 | 18 |  |  | 24 | 
CCCCn1c(=O)c2c(nc3n2CCCN3CCc2ccc(OCC(=O)NCCc3ccc(S(N)(=O)=O)cc3)cc2)n(CCCC)c1=O |  | 2270 | > 1000 | > 1000 | > 10000 | 23 | 31 | 27 |  |  |  | 
CCCCn1c(=O)c2c(nc3n2CCCN3CCc2ccc(OCC(=O)NCc3cccc(Cl)c3)cc2)n(CCCC)c1=O |  | 6520 | > 1000 | > 1000 | 684 | 42 | 18 |  |  |  |  | 
CCCCn1c(=O)c2c(nc3n2CCCN3CCc2ccc(OCC(=O)NCc3ccc(Cl)cc3)cc2)n(CCCC)c1=O |  | 7310 | > 1000 | > 1000 | 593 | 23 | 31 |  |  |  |  | 
CCCCn1c(=O)c2c(nc3n2CCCN3CCc2ccc(OCC(=O)NCCC(=O)O)cc2)n(CCCC)c1=O |  |  |  |  |  |  |  |  | Metabolite_Detected | Metabolite_Detected |  | 
CCCn1c(=O)c2c(nc3n2CCCN3CCc2ccc(OCC(=O)NCc3ccc(F)cc3)cc2)n(CCC)c1=O |  | 1360 | > 1000 | > 1000 | > 10000 | 41 | 31 | 37 |  |  |  | 
CCCn1c(=O)c2c(nc3n2CCCN3CCc2ccc(OCC(=O)NCc3cccc(OC)c3)cc2)n(CCC)c1=O |  | > 10000 | > 1000 | > 1000 | > 10000 | 28 | 39 | 22 |  |  | 37 | 
CCCn1c(=O)c2c(nc3n2CCCN3CCc2ccc(OCC(=O)NCc3cccc(Cl)c3)cc2)n(CCC)c1=O |  | 807 | > 1000 | 572 | 1370 |  | 22 |  |  |  |  | 
CCCn1c(=O)c2c(nc3n2CCCN3CCc2ccc(OCC(=O)NCCN3CCCC3)cc2)n(CCC)c1=O |  | 551 |  | 509 | 113 |  |  |  |  |  |  | 193
CCCn1c(=O)c2c(nc3n2CCCN3CCc2ccc(OCC(=O)NCCCNC3CCCCC3)cc2)n(CCC)c1=O |  | 335 |  | 458 | 145 |  |  |  |  |  |  | 306
CCCCn1c(=O)c2c(nc3n2CCCN3CCc2ccc(OCC(=O)NCCN(CC)CC)cc2)n(CCCC)c1=O | 189 (≈ 113 µg/mL) | 242 |  | 155 | 50.7 |  |  |  |  |  |  | 113
CCCCn1c(=O)c2c(nc3n2CCCN3CCc2ccc(OCC(=O)NCCN3CCOCC3)cc2)n(CCCC)c1=O |  | 671 | 298 | > 1000 | 181 | 46 |  |  |  |  |  | 
CCCCn1c(=O)c2c(nc3n2CCCN3CCc2ccc(OCC(=O)NCCCn3ccnc3)cc2)n(CCCC)c1=O |  | 569 | 275 | 868 | 194 |  |  |  |  |  |  | 
CCCn1c(=O)c2c(nc3n2CCCN3CCc2ccc(OCC(=O)NCCCN(CC)CC)cc2)n(CCC)c1=O | 823 (≈ 479 µg/mL) | 303 |  | > 1000 | 136 | 36 |  |  |  |  |  | 340
CCCCn1c(=O)c2c(nc3n2CCCN3CCc2ccc(OCC(=O)NCCc3ccccn3)cc2)n(CCCC)c1=O |  | 1070 | > 1000 | > 1000 | 382 | 44 | 39 |  |  |  |  | 
CCCn1c(=O)c2c(nc3n2CCCN3CCc2ccc(OCC(=O)NCCN3CCOCC3)cc2)n(CCC)c1=O |  | 1120 | 911 | > 1000 | 509 | 21 |  |  |  |  |  | 
CCCCn1c(=O)c2c(nc3n2CCCN3CCc2ccc(OCC(=O)NCc3ccccc3)cc2)n(CCCC)c1=O |  | 1290 | 578 | 602 | 320 |  |  |  |  |  |  | 
CCCCn1c(=O)c2c(nc3n2CCCN3CCc2ccc(OCC(=O)NCCCNC3CCCCC3)cc2)n(CCCC)c1=O |  | 1250 | 215 | 353 | 118 |  |  |  |  |  |  | 
CCCCn1c(=O)c2c(nc3n2CCCN3CCc2ccc(OCC(=O)NCc3cccc(OC)c3)cc2)n(CCCC)c1=O |  | 1630 | > 1000 | > 1000 | 1590 | 41 | 41 |  |  |  |  | 
CCCn1c(=O)c2c(nc3n2CCCN3CCc2ccc(OCC(=O)NCCCn3ccnc3)cc2)n(CCC)c1=O |  | 637 | 862 | 1000 | 605 |  |  |  |  |  |  | 
CCCCn1c(=O)[nH]c2nc3n(c2c1=O)CCCN3CCc1ccc(OCC(=O)NCCCN(CC)CC)cc1 |  |  |  |  |  |  |  |  |  | Metabolite_Detected |  | 
CCCCn1c(=O)c2c(nc3n2CCCN3CCc2ccc(OCC(=O)NCc3ccc(F)cc3)cc2)n(CCCC)c1=O |  | > 10000 | > 1000 | > 1000 | 1010 | 40 | 43 |  |  |  | 32 | 
